The values below come from ChEMBL document CHEMBL1145361, “3-Amino-1-alkyl-cyclopentane carboxamides as small molecule antagonists of the human and murine CC chemokine receptor 2” (Bioorg Med Chem Lett, 2007).

As usually defined, the half-life is how long it takes for the measured level to halve. Broadly, the bioavailability is dose-corrected exposure relative to a reference, in per cent. Read a high bioavailability as good availability. One may read the IC50 as the concentration that inhibits the measured activity by half. The low end stands for higher potency, the high end for lower potency. As a reminder, the clearance is the volume of plasma or blood freed of the substance per unit of time. In general, Cmax refers to the highest concentration seen after dosing. Broadly, the Tmax is the time from dosing to the highest level.

C-C chemokine receptor type 2 (Mus musculus, UniProt P51683), sequence (P51683 whole entry): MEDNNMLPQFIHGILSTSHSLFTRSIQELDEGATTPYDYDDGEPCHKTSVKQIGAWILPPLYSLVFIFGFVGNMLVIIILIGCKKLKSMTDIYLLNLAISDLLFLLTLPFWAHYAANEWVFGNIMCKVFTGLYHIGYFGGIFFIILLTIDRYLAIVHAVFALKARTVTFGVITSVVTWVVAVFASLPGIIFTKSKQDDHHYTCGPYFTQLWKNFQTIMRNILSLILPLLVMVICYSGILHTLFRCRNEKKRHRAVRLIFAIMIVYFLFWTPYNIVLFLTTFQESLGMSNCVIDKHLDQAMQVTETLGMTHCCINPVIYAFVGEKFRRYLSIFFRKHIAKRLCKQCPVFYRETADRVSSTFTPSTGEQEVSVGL
C-C chemokine receptor type 2 (Homo sapiens, UniProt P41597, I40L), sequence (P41597 whole entry I40L): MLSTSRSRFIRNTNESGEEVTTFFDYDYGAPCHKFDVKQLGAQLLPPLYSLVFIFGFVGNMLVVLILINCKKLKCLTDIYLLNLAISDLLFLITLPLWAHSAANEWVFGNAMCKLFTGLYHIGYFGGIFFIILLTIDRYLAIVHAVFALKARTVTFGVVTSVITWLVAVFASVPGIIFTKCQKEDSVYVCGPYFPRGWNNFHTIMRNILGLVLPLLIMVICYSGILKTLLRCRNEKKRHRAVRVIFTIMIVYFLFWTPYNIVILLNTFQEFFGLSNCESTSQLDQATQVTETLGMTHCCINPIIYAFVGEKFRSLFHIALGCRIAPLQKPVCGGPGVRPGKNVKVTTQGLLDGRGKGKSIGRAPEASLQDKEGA

Test system in one data set: not listed separately
Nature of the data set: Half life in Sprague-Dawley rat at 3 mg/kg, po. To be noted: in vivo. Also on record: dose 3 mg/kg, route oral. It is filed as ADME, organism-based. The method in brief:
(§1)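 Male Sprague–Dawley rats were dosed intravenously at 1.0 mg/kg and orally at 3.0 mg/kg. Clearance, volume of distribution, t1/2, Cmax, Tmax, oral bioavailability (F%) and AUC were determined, with oral AUC normalized.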
`CC(C)[C@]1(C(=O)NCc2cc(F)cc(C(F)(F)F)c2)CC[C@@H](N2CC[C@]3(C=Cc4ccccc43)[C@@H](C)C2)C1` showed a half-life of 120 min.

Test system in another data set: not listed separately
Briefly: Bioavailability in Sprague-Dawley rat at 3 mg/kg, po. The class given is ADME, organism-based. To be noted: in vivo. The method in brief: as §1
In turn, `CC(C)[C@]1(C(=O)NCc2cc(F)cc(C(F)(F)F)c2)CC[C@@H](N2CC[C@]3(C=Cc4ccccc43)[C@@H](C)C2)C1` gave a bioavailability of 32%.

A further data set has as its target C-C chemokine receptor type 2 (Homo sapiens, UniProt P41597, I40L). Nature of the data set: Displacement of [125I]MCP1 from human CCR2 I40L mutant expressed in CHO cells. It is filed as cell-based.
Conditions: not given
In short, it runs like this:
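Radioligand competition was run at room temperature for 45 min in 50 mM Hepes, 5 mM MgCl2, 1 mM CaCl2, pH 7.4, with 0.5% BSA and protease inhibitors. The reaction was stopped by filtration through GF/B filters presoaked in 0.10% polyethyleneimine to separate bound from free ligand.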
A general note: Displacement assays read how much labelled ligand stays bound in the presence of the test substance.
`CCCC1(C(=O)NCc2cc(F)cc(C(F)(F)F)c2)CCC(N2CC[C@]3(C=Cc4ccccc43)[C@@H](C)C2)C1` (stereo not given in full) returned an IC50 of 5 nM.

For `CC(C)C[C@]1(C(=O)NCc2cc(C(F)(F)F)cc(C(F)(F)F)c2)CC[C@@H](N2CC[C@]3(C=Cc4ccccc43)[C@@H](C)C2)C1`, the IC50 is 8 nM.

Regarding `COCC1(C(=O)NCc2cc(C(F)(F)F)cc(C(F)(F)F)c2)CCC(N2CC[C@]3(C=Cc4ccccc43)[C@@H](C)C2)C1` (stereo not given in full), the IC50 came out at 15.5 nM.

On to `COCC1(C(=O)NCc2cc(F)cc(C(F)(F)F)c2)CCC(N2CC[C@]3(C=Cc4ccccc43)[C@@H](C)C2)C1` (stereo not given in full), for which the IC50 is 8.5 nM.

As to `CCC1(C(=O)NCc2cc(C(F)(F)F)cc(C(F)(F)F)c2)CCC(N2CC[C@]3(C=Cc4ccccc43)[C@@H](C)C2)C1` (stereo not given in full), the IC50 came out at 10 nM.

For `C[C@H]1CN([C@@H]2CC[C@H](C(=O)NCc3cc(C(F)(F)F)cc(C(F)(F)F)c3)C2)CC[C@]12C=Cc1ccccc12`, the IC50 stood at 20 nM.

For the compound `C[C@H]1CN(C2CCC(CC3CC3)(C(=O)NCc3cc(C(F)(F)F)cc(C(F)(F)F)c3)C2)CC[C@]12C=Cc1ccccc12` (stereo not given in full), the IC50 was 20 nM.

On to `C[C@H]1CN(C2CCC(CC3CCC3)(C(=O)NCc3cc(F)cc(C(F)(F)F)c3)C2)CC[C@]12C=Cc1ccccc12` (single isomer, unassigned; diastereomer 4), for which the IC50 amounted to 229 nM.

As to `CSC[C@]1(C(=O)NCc2cc(C(F)(F)F)cc(C(F)(F)F)c2)CC[C@@H](N2CC[C@]3(C=Cc4ccccc43)[C@@H](C)C2)C1`, the IC50 worked out at 13 nM.

On to `CC(C)[C@]1(C(=O)NCc2cc(F)cc(C(F)(F)F)c2)CC[C@@H](N2CC[C@]3(C=Cc4ccccc43)[C@@H](C)C2)C1`, for which the IC50 stood at 3.1 nM.

`C[C@H]1CN(C2CCC(CC3CCC3)(C(=O)NCc3cc(F)cc(C(F)(F)F)c3)C2)CC[C@]12C=Cc1ccccc12` (stereo not given in full) registered an IC50 of 6.3 nM.

Regarding `CCCCCCC1(C(=O)NCc2cc(C(F)(F)F)cc(C(F)(F)F)c2)CCC(N2CC[C@]3(C=Cc4ccccc43)[C@@H](C)C2)C1` (stereo not given in full), the IC50 was 231 nM.

`C[C@H]1CN(C2CCC(CC3CC3)(C(=O)NCc3cc(F)cc(C(F)(F)F)c3)C2)CC[C@]12C=Cc1ccccc12` (stereo not given in full) showed an IC50 of 5.5 nM.

In the case of `CS[C@]1(C(=O)NCc2cc(C(F)(F)F)cc(C(F)(F)F)c2)CC[C@@H](N2CC[C@]3(C=Cc4ccccc43)[C@@H](C)C2)C1`, the IC50 was determined as 28 nM.

Test system in another data set: not listed separately
Briefly: Clearance in Sprague-Dawley rat at 1 mg/kg, iv. It is filed as ADME, organism-based. Also on record: dose 1 mg/kg, route intravenous. To be noted: in vivo. In short, it runs like this: as §1
Take `CC(C)[C@]1(C(=O)NCc2cc(F)cc(C(F)(F)F)c2)CC[C@@H](N2CC[C@]3(C=Cc4ccccc43)[C@@H](C)C2)C1`: the clearance stood at 19.4 mL/min/kg.

Test system in the next data set: not listed separately
Nature of the data set: Cmax in Sprague-Dawley rat at 3 mg/kg, po. The class given is ADME, organism-based. Also on record: dose 3 mg/kg, route oral. To be noted: in vivo. The method in brief:
as §1
`CC(C)[C@]1(C(=O)NCc2cc(F)cc(C(F)(F)F)c2)CC[C@@H](N2CC[C@]3(C=Cc4ccccc43)[C@@H](C)C2)C1` registered a Cmax of 414 nM.

Test system in a further data set: not listed separately
Nature of the data set: Half life in Sprague-Dawley rat at 1 mg/kg, iv. Also on record: dose 1 mg/kg, route intravenous. To be noted: in vivo. It is filed as ADME, organism-based. In short, it runs like this: as §1
In turn, `CC(C)[C@]1(C(=O)NCc2cc(F)cc(C(F)(F)F)c2)CC[C@@H](N2CC[C@]3(C=Cc4ccccc43)[C@@H](C)C2)C1` gave a half-life of 150 min.

For the next data set, the target named is C-C chemokine receptor type 2 (Homo sapiens, UniProt P41597). Nature of the data set: Inhibition of Ca2+ flux in human monocytes. It is filed as functional, cell-based.
C-C chemokine receptor type 2 (Homo sapiens, UniProt P41597), sequence (P41597 whole entry): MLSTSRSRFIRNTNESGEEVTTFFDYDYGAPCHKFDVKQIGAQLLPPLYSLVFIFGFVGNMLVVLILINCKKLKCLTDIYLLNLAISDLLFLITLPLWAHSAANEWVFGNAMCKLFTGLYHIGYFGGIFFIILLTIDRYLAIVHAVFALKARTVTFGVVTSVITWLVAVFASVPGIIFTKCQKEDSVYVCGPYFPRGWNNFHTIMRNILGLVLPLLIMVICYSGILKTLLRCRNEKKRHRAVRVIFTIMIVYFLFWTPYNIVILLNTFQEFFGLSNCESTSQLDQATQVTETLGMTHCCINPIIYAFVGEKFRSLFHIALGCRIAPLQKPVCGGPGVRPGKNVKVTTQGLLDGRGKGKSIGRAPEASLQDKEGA
Conditions: not given
(In general: A change in cytosolic calcium serves as a functional read-out for many receptors and channels.)
In turn, `CC(C)[C@]1(C(=O)NCc2cc(F)cc(C(F)(F)F)c2)CC[C@@H](N2CC[C@]3(C=Cc4ccccc43)[C@@H](C)C2)C1` displayed an IC50 of 0.71 nM.

The target in another data set is C-C chemokine receptor type 2 (Mus musculus) (UniProt P51683). Briefly: Displacement of [125I]MCP1 from mouse CCR2 receptor expressed in CHO cells at 1 uM. The class given is cell-based.
C-C chemokine receptor type 2 (Mus musculus), sequence (P51683 whole entry, looked up): as the sequence (P51683 whole entry) above
Conditions: not given
As for `C[C@H]1CN([C@@H]2CC[C@H](C(=O)NCc3cc(C(F)(F)F)cc(C(F)(F)F)c3)C2)CC[C@]12C=Cc1ccccc12`, the Activity stood at 27%.

Test system in the next data set: not listed separately
Nature of the data set: Volume of distribution in Sprague-Dawley rat at 1 mg/kg, iv. It is filed as ADME, organism-based. Also on record: dose 1 mg/kg, route intravenous. The settings on record: in vivo, read-out: Vdss. In short, it runs like this: as §1
As to `CC(C)[C@]1(C(=O)NCc2cc(F)cc(C(F)(F)F)c2)CC[C@@H](N2CC[C@]3(C=Cc4ccccc43)[C@@H](C)C2)C1`, the Vd amounted to 2.99 L/kg.

The next data set concerns the target C-C chemokine receptor type 2 (Mus musculus, UniProt P51683). Briefly: Displacement of [125I]MCP1 from mouse CCR2 receptor expressed in CHO cells. It is filed as cell-based.
Conditions: not given
For the compound `CCCC1(C(=O)NCc2cc(F)cc(C(F)(F)F)c2)CCC(N2CC[C@]3(C=Cc4ccccc43)[C@@H](C)C2)C1` (stereo not given in full), the IC50 stood at 17 nM.

Compound `CC(C)C[C@]1(C(=O)NCc2cc(C(F)(F)F)cc(C(F)(F)F)c2)CC[C@@H](N2CC[C@]3(C=Cc4ccccc43)[C@@H](C)C2)C1` had an IC50 of 26 nM.

The compound `COCC1(C(=O)NCc2cc(C(F)(F)F)cc(C(F)(F)F)c2)CCC(N2CC[C@]3(C=Cc4ccccc43)[C@@H](C)C2)C1` (stereo not given in full) returned an IC50 of 93 nM.

`COCC1(C(=O)NCc2cc(F)cc(C(F)(F)F)c2)CCC(N2CC[C@]3(C=Cc4ccccc43)[C@@H](C)C2)C1` (stereo not given in full) came in with an IC50 of 74 nM.

In the case of `CCC1(C(=O)NCc2cc(C(F)(F)F)cc(C(F)(F)F)c2)CCC(N2CC[C@]3(C=Cc4ccccc43)[C@@H](C)C2)C1` (stereo not given in full), the IC50 worked out at 17.5 nM.

Compound `C[C@H]1CN(C2CCC(CC3CC3)(C(=O)NCc3cc(C(F)(F)F)cc(C(F)(F)F)c3)C2)CC[C@]12C=Cc1ccccc12` (stereo not given in full) had an IC50 of 63.5 nM.

As for `CSC[C@]1(C(=O)NCc2cc(C(F)(F)F)cc(C(F)(F)F)c2)CC[C@@H](N2CC[C@]3(C=Cc4ccccc43)[C@@H](C)C2)C1`, the IC50 was 65.5 nM.

In turn, `CC(C)[C@]1(C(=O)NCc2cc(F)cc(C(F)(F)F)c2)CC[C@@H](N2CC[C@]3(C=Cc4ccccc43)[C@@H](C)C2)C1` had an IC50 of 5 nM.

On to `C[C@H]1CN(C2CCC(CC3CCC3)(C(=O)NCc3cc(F)cc(C(F)(F)F)c3)C2)CC[C@]12C=Cc1ccccc12` (stereo not given in full), for which the IC50 worked out at 28 nM.

The compound `CCCCCCC1(C(=O)NCc2cc(C(F)(F)F)cc(C(F)(F)F)c2)CCC(N2CC[C@]3(C=Cc4ccccc43)[C@@H](C)C2)C1` (stereo not given in full) yielded an IC50 of 279 nM.

For the compound `C[C@H]1CN(C2CCC(CC3CC3)(C(=O)NCc3cc(F)cc(C(F)(F)F)c3)C2)CC[C@]12C=Cc1ccccc12` (stereo not given in full), the IC50 is 15 nM.

For the compound `CS[C@]1(C(=O)NCc2cc(C(F)(F)F)cc(C(F)(F)F)c2)CC[C@@H](N2CC[C@]3(C=Cc4ccccc43)[C@@H](C)C2)C1`, the IC50 was 351 nM.

Test system in a further data set: not listed separately
Nature of the data set: Tmax in Sprague-Dawley rat at 3 mg/kg, po. It is filed as ADME, organism-based. On the set-up: dose 3 mg/kg, route oral. To be noted: in vivo. The method in brief: as §1
Turning to `CC(C)[C@]1(C(=O)NCc2cc(F)cc(C(F)(F)F)c2)CC[C@@H](N2CC[C@]3(C=Cc4ccccc43)[C@@H](C)C2)C1`, the time of peak concentration (Tmax) is 49.8 min.
